# Test results from ChEMBL document CHEMBL1914423, “New imidazo[2,1-b]thiazole derivatives: synthesis, in vitro anticancer evaluation, and in silico studies” (Eur J Med Chem, 2011).
# Columns and labels:
# Type in all cases: functional
# MDA-MB-231 = experiment: Anticancer activity against human MDA-MB-231 cells assessed as cell growth at 10^-5 M after 48 hrs by SRB assay; details: MDA-MB-231, 48 h, read-out: Activity
# Summary of the method: (§1)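 NCI-60 single-dose screen at one concentration. Cells grown in RPMI 1640 with 5% FBS and 2 mM L-glutamine, plated at 5000–40,000 cells/well, and pre-incubated 24 h at 37 °C in 5% CO2 before DMSO-dissolved drug was added. Cells fixed with TCA, SRB-stained, absorbance read at 515 nm. Percent growth calculated against time-zero and untreated control plates.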
# NCI-H23 = experiment: Anticancer activity against human NCI-H23 cells assessed as cell growth at 10^-5 M after 48 hrs by SRB assay; details: NCI-H23, 48 h, read-out: Activity
# COLO 205 = experiment: Anticancer activity against human COLO205 cells assessed as cell growth at 10^-5 M after 48 hrs by SRB assay; details: COLO 205, 48 h, read-out: Activity; summary of the method: as §1
# Malme-3M = experiment: Anticancer activity against human MALME-3M cells assessed as cell growth at 10^-5 M after 48 hrs by SRB assay; details: read-out: Activity; summary of the method: as §1
# HOP-62 = experiment: Anticancer activity against human HOP62 cells assessed as cell growth at 10^-5 M after 48 hrs by SRB assay; details: HOP-62, 48 h, read-out: Activity; summary of the method: as §1
# U-251 = experiment: Anticancer activity against human U251 cells assessed as cell growth at 10^-5 M after 48 hrs by SRB assay; details: U-251, 48 h, read-out: Activity
# Summary of the method: (§2)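 NCI-60 single-dose screen: cells in RPMI 1640 with 5% FBS and 2 mM L-glutamine, plated at 5000–40,000 cells/well by doubling time, and preincubated 24 h at 37 °C. Compound given at one concentration from DMSO stock. Cells TCA-fixed and SRB-stained, absorbance at 515 nm. Percent growth relative to time-zero and untreated controls; inhibition % = 100 − growth %.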
# OVCAR-4 = experiment: Anticancer activity against human OVCAR4 cells assessed as cell growth at 10^-5 M after 48 hrs by SRB assay; details: OVCAR-4, 48 h, read-out: Activity
# A498 = experiment: Anticancer activity against human A498 cells assessed as cell growth at 10^-5 M after 48 hrs by SRB assay; details: A498, 48 h, read-out: Activity; summary of the method: as §1
# LOX IMVI = experiment: Anticancer activity against human LOXIMVI cells assessed as cell growth at 10^-5 M after 48 hrs by SRB assay; details: read-out: Activity; summary of the method: as §1
# NCI-H322M = experiment: Anticancer activity against human NCI-H322M cells assessed as cell growth at 10^-5 M after 48 hrs by SRB assay; details: read-out: Activity
# UO-31 = experiment: Anticancer activity against human UO31 cells assessed as cell growth at 10^-5 M after 48 hrs by SRB assay; details: UO-31, 48 h, read-out: Activity; summary of the method: as §2
# MOLT-4 = experiment: Anticancer activity against human MOLT4 cells assessed as cell growth at 10^-5 M after 48 hrs by SRB assay; details: MOLT-4, 48 h, read-out: Activity
# UACC-257 = experiment: Anticancer activity against human UACC257 cells assessed as cell growth at 10^-5 M after 48 hrs by SRB assay; details: UACC-257, 48 h, read-out: Activity; summary of the method: as §2
# SN12C = experiment: Anticancer activity against human SN12C cells assessed as cell growth at 10^-5 M after 48 hrs by SRB assay; details: read-out: Activity
# SK-MEL-5 = experiment: Anticancer activity against human SK-MEL-5 cells assessed as cell growth at 10^-5 M after 48 hrs by SRB assay; details: SK-MEL-5, 48 h, read-out: Activity
# HCC 2998 = experiment: Anticancer activity against human HCC2998 cells assessed as cell growth at 10^-5 M after 48 hrs by SRB assay; details: HCC 2998, 48 h, read-out: Activity; summary of the method: as §1
# SR = experiment: Anticancer activity against human SR cells assessed as cell growth at 10^-5 M after 48 hrs by SRB assay; details: read-out: Activity; summary of the method: as §2
# HCT-116 = experiment: Anticancer activity against human HCT116 cells assessed as cell growth at 10^-5 M after 48 hrs by SRB assay; details: HCT-116, 48 h, read-out: Activity; summary of the method: as §1
# OVCAR-5 = experiment: Anticancer activity against human OVCAR5 cells assessed as cell growth at 10^-5 M after 48 hrs by SRB assay; details: OVCAR-5, 48 h, read-out: Activity
# M14 = experiment: Anticancer activity against human M14 cells assessed as cell growth at 10^-5 M after 48 hrs by SRB assay; details: M14, 48 h, read-out: Activity; summary of the method: as §1
# SF-268 = experiment: Anticancer activity against human SF268 cells assessed as cell growth at 10^-5 M after 48 hrs by SRB assay; details: SF-268, 48 h, read-out: Activity
# NCI/ADR-RES = experiment: Anticancer activity against human NCI/ADR-RES cells assessed as cell growth at 10^-5 M after 48 hrs by SRB assay; details: read-out: Activity
# SW-620 = experiment: Anticancer activity against human SW620 cells assessed as cell growth at 10^-5 M after 48 hrs by SRB assay; details: SW-620, 48 h, read-out: Activity; summary of the method: as §2
# BT-549 = experiment: Anticancer activity against human BT549 cells assessed as cell growth at 10^-5 M after 48 hrs by SRB assay; details: BT-549, 48 h, read-out: Activity; summary of the method: as §1
# SK-MEL-2 = experiment: Anticancer activity against human SK-MEL-2 cells assessed as cell growth at 10^-5 M after 48 hrs by SRB assay; details: SK-MEL-2, 48 h, read-out: Activity
# EKVX = experiment: Anticancer activity against human EKVX cells assessed as cell growth at 10^-5 M after 48 hrs by SRB assay; details: read-out: Activity; summary of the method: as §1
# CCRF-CEM = experiment: Anticancer activity against human CCRF-CEM cells assessed as cell growth at 10^-5 M after 48 hrs by SRB assay; details: read-out: Activity; summary of the method: as §1
# HOP-92 = experiment: Anticancer activity against human HOP92 cells assessed as cell growth at 10^-5 M after 48 hrs by SRB assay; details: HOP-92, 48 h, read-out: Activity; summary of the method: as §1
# SK-OV-3 = experiment: Anticancer activity against human SKOV3 cells assessed as cell growth at 10^-5 M after 48 hrs by SRB assay; details: SK-OV-3, 48 h, read-out: Activity
# PC-3 = experiment: Anticancer activity against human PC3 cells assessed as cell growth at 10^-5 M after 48 hrs by SRB assay; details: PC-3, 48 h, read-out: Activity
# NCI-H460 = experiment: Anticancer activity against human NCI-H460 cells assessed as cell growth at 10^-5 M after 48 hrs by SRB assay; details: NCI-H460, 48 h, read-out: Activity
# UACC-62 = experiment: Anticancer activity against human UACC62 cells assessed as cell growth at 10^-5 M after 48 hrs by SRB assay; details: UACC-62, 48 h, read-out: Activity; summary of the method: as §2
SMILES,growth at 10 µM (MDA-MB-231) [%],growth at 10 µM (NCI-H23) [%],growth at 10 µM (COLO 205) [%],growth at 10 µM (Malme-3M) [%],growth at 10 µM (HOP-62) [%],growth at 10 µM (U-251) [%],growth at 10 µM (OVCAR-4) [%],growth at 10 µM (A498) [%],growth at 10 µM (LOX IMVI) [%],growth at 10 µM (NCI-H322M) [%],growth at 10 µM (UO-31) [%],growth at 10 µM (MOLT-4) [%],growth at 10 µM (UACC-257) [%],growth at 10 µM (SN12C) [%],growth at 10 µM (SK-MEL-5) [%],growth at 10 µM (HCC 2998) [%],growth at 10 µM (SR) [%],growth at 10 µM (HCT-116) [%],growth at 10 µM (OVCAR-5) [%],growth at 10 µM (M14) [%],further results
COc1cccc(-c2nc3sccn3c2-c2ccnc(NCCNC(=O)c3cc(N4CCOCC4)cc(C(F)(F)F)c3)n2)c1,80.4,110,73.3,80.8,112,100,107,86,79.2,96.6,60.2,60,89.5,89.3,66.2,98.7,80.7,75.6,110,65.3,growth at 10 µM (SF-268): 85.7%; growth at 10 µM (NCI/ADR-RES): 76.5%; growth at 10 µM (SW-620): 109%; growth at 10 µM (BT-549): 81.1%; growth at 10 µM (SK-MEL-2): 76.2%; growth at 10 µM (EKVX): 84.8%; growth at 10 µM (CCRF-CEM): 49.4%; growth at 10 µM (HOP-92): 59.1%; growth at 10 µM (SK-OV-3): 99.4%; growth at 10 µM (PC-3): 66.3%; growth at 10 µM (NCI-H460): 95.6%; growth at 10 µM (UACC-62): 50.9%
O=C(NCCNc1nccc(-c2c(-c3cccc(O)c3)nc3sccn23)n1)c1cccc(C(F)(F)F)c1,76.2,81,71.1,0.75,114,84.8,117,84.5,53.4,103,73.4,61.5,14.3,83.2,52.6,117,97,74.3,113,17.5,growth at 10 µM (SF-268): 86.7%; growth at 10 µM (NCI/ADR-RES): 98.3%; growth at 10 µM (SW-620): 107%; growth at 10 µM (BT-549): 88%; growth at 10 µM (SK-MEL-2): 62.1%; growth at 10 µM (EKVX): 91.6%; growth at 10 µM (CCRF-CEM): 37.5%; growth at 10 µM (HOP-92): 83.8%; growth at 10 µM (SK-OV-3): 84.2%; growth at 10 µM (PC-3): 67.3%; growth at 10 µM (NCI-H460): 85.7%; growth at 10 µM (UACC-62): 3.21%
